Test results reported in ChEMBL document CHEMBL4312018, “Novel benzimidazole phosphonates as potential inhibitors of protein prenylation” (Bioorg Med Chem Lett, 2019).
Calls of active or inactive are those of the source.

Columns and labels:
[1] = target: T1, Farnesyl pyrophosphate synthase (Homo sapiens, UniProt P14324); assay: Inhibition of FDPS (unknown origin) using [14C] IPP and GPP as substrate preincubated for 10 mins followed by substrate addition and measured after 30 min by liquid scintillation counting method
T1 sequence (P14324 whole entry): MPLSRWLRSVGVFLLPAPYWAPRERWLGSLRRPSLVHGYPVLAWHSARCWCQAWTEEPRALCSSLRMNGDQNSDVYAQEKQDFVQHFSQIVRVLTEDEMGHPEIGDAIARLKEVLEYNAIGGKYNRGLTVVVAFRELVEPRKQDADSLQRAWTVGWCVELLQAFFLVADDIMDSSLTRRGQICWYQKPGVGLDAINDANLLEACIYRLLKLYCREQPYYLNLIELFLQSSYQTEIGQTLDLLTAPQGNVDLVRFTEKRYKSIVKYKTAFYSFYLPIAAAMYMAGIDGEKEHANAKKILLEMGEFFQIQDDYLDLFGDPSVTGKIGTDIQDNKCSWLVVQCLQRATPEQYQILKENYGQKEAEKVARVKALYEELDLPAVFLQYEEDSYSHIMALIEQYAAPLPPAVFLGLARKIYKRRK

[2] = target: T2, Geranylgeranyl pyrophosphate synthase (Homo sapiens, UniProt O95749); assay: Inhibition of GGDPS (unknown origin) using [14C] IPP and FPP as substrate preincubated for 10 mins followed by substrate addition and measured after 30 min by liquid scintillation counting method
T2 sequence (O95749 whole entry): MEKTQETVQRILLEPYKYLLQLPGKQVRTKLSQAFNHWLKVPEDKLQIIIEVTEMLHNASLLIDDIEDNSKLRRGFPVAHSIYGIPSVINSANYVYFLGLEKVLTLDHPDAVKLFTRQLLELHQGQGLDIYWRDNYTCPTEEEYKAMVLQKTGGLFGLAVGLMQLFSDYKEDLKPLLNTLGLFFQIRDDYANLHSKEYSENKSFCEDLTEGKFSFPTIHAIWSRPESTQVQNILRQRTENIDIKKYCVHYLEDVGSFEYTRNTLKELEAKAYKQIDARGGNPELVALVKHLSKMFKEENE

[3] = target: T3, Geranylgeranyl transferase type-2 (Rattus norvegicus, UniProt Q08602+Q08603); assay: Inhibition of recombinant rat RabGGTase expressed in Escherichia coli using Rab7 as substrate and [3H]geranylgeranyl pyrophosphate after 20 mins by liquid scintillation analysis
T3 sequence (Q08603 whole entry): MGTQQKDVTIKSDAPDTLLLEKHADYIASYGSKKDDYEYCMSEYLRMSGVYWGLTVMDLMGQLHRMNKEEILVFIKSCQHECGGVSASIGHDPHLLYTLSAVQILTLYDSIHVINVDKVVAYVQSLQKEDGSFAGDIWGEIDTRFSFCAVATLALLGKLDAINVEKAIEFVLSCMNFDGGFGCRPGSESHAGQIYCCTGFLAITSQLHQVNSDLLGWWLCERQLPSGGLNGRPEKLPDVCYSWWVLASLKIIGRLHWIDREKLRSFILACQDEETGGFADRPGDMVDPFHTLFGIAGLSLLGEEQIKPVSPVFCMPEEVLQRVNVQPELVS
T3 sequence (Q08602 whole entry): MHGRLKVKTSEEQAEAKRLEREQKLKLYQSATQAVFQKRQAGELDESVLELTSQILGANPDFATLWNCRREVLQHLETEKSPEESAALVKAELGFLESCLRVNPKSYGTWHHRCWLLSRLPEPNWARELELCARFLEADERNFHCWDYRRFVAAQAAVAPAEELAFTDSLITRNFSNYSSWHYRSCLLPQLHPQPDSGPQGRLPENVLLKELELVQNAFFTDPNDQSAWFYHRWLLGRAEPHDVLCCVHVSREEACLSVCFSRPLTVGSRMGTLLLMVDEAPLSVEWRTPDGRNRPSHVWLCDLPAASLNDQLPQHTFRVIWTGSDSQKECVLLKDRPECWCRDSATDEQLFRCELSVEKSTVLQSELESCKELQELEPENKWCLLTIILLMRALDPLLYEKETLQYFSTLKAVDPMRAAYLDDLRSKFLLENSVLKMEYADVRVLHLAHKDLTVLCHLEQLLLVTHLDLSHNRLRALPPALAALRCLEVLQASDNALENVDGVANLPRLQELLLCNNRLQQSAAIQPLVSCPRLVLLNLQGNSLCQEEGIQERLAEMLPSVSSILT

Homo sapiens = species on record: Homo sapiens; assay: Selectivity ratio of IC50 for GGDPS (unknown origin) to IC50 for FDPS (unknown origin)
[4] = target: T4, Geranylgeranyl transferase type-2 (Homo sapiens) (UniProt P53611+Q92696); assay: Inhibition of GGtase-2 in human cells assessed as minimum effective dose required for increase in intracellular lambda chain level after 48 hrs by ELISA; format: cell-based
Method in brief: (§1)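 The lowest effective concentration in RPMI-8226 cells after 48 h requires both criteria below: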

[5] = target: T5, Farnesyl pyrophosphate synthase (Homo sapiens) (UniProt P14324)
T5 sequence (whole entry): T1 sequence (P14324 whole entry)

[6] = target: geranylgeranyltransferase type-I (Rattus norvegicus, UniProt P53610+Q04631); assay: Inhibition of recombinant rat GGtase-1 expressed in Escherichia coli using dansyl-GCVLL as substrate after 1.5 hrs by spectrofluorimetric analysis
[7] = target: T5, Farnesyl pyrophosphate synthase (Homo sapiens); remark: listed apart in the source
[8] = target: Protein farnesyltransferase (Rattus norvegicus, UniProt Q02293+Q04631); assay: Inhibition of recombinant rat FTase expressed in Escherichia coli using dansyl-GCVLS as substrate after 1.5 hrs by spectrofluorimetric analysis
[9] = target: T4, Geranylgeranyl transferase type-2 (Homo sapiens); assay: Inhibition of GGtase-2 in human cells assessed as minimum effective dose causing => 20% decrease in Rab6 level after 48 hrs by immunoblot analysis; format: cell-based; method in brief: as §1
[10] = target: T4, Geranylgeranyl transferase type-2 (Homo sapiens); assay: Inhibition of GGtase-2 in human RPMI8226 cells assessed as accumulation of intracellular lambda light chain level at 10 to 100 uM after 48 hrs by immunoblot analysis; format: cell-based
[11] = target: T6, Protein farnesyltransferase (Homo sapiens) (UniProt P49354+P49356); assay: Inhibition of FTase in human RPMI8226 cells assessed as disruption of H-ras farnesylation at 10 to 100 uM incubated for 48 hrs by immunoblot analysis; format: cell-based
[12] = target: T7, Geranylgeranyl transferase type I (Homo sapiens) (UniProt P49354+P53609); assay: Inhibition of GGtase-1 in human RPMI8226 cells assessed as disruption of Rap1a geranylgeranylation at 10 to 100 uM incubated for 48 hrs by immunoblot analysis; format: cell-based
[13] = target: T7, Geranylgeranyl transferase type I (Homo sapiens); assay: Inhibition of GGtase-1 in human RPMI8226 cells assessed as disruption of Rap1a geranylgeranylation at 10 to 100 uM after 48 hrs in presence lovastatin by immunoblot analysis; format: cell-based
Method in brief: (§2)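 Whole-cell lysates were then immunoblotted for H-Ras and unmodified Rap1a, using an antibody specific to the unprenylated protein. β-tubulin was the loading control.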

[14] = target: T6, Protein farnesyltransferase (Homo sapiens); assay: Inhibition of FTase in human RPMI8226 cells assessed as disruption of H-ras farnesylation at 10 to 100 uM after 48 hrs in presence of lovastatin by immunoblot analysis; format: cell-based; method in brief: as §2
[15] = target: T6, Protein farnesyltransferase (Homo sapiens); assay: Inhibition of FTase in human RPMI8226 cells assessed as disruption of H-ras farnesylation at 1 to 5 mM incubated for 48 hrs by immunoblot analysis; format: cell-based
[16] = target: T4, Geranylgeranyl transferase type-2 (Homo sapiens); assay: Inhibition of GGTase-2 in human RPMI8226 cells assessed as ratio of calnexin to Rab6 level at […] after 48 hrs by immunoblot analysis relative to control; format: cell-based
[17] = target: T4, Geranylgeranyl transferase type-2 (Homo sapiens); assay: Inhibition of GGtase-2 in human RPMI8226 cells assessed as increase in intracellular lambda light chain level at 1 to 5 mM incubated for 48 hrs […]; format: cell-based
Method in brief: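 RPMI-8226 cells were incubated 48 h with the compound or medium alone. Intracellular lambda light chain was quantified by ELISA and expressed as percent of untreated control (mean ± SD, n=3). Significance versus control was judged by t-test, p<0.05.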

[18] = target: T4, Geranylgeranyl transferase type-2 (Homo sapiens); assay: Inhibition of GGTase-2 in human RPMI8226 cells assessed as ratio of calnexin to Rab6 level at 5 mM after 48 hrs by immunoblot analysis relative to control; format: cell-based
Method in brief: (§3)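 After 48 h treatment, RPMI-8226 cells were extracted with Triton X-114 to give a detergent (membrane) fraction, which was immunoblotted for Rab6. Rab6 band density was normalized to calnexin and expressed relative to untreated cells. Blots are representative of three independent studies.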

[19] = target: T7, Geranylgeranyl transferase type I (Homo sapiens); assay: Inhibition of GGtase-1 in human RPMI8226 cells assessed as disruption of Rap1a geranylgeranylation at 1 to 5 mM incubated for 48 hrs by immunoblot analysis; format: cell-based
[20] = target: T4, Geranylgeranyl transferase type-2 (Homo sapiens); assay: Inhibition of GGTase-2 in human RPMI8226 cells assessed as ratio of calnexin to Rab6 level at 1 mM after 48 hrs by immunoblot analysis relative to control; format: cell-based; method in brief: as §3
[21] = target: T6, Protein farnesyltransferase (Homo sapiens); assay: Inhibition of FTase in human RPMI8226 cells assessed as disruption of H-ras farnesylation at 0.5 uM after 48 hrs by immunoblot analysis; format: cell-based
[22] = target: T7, Geranylgeranyl transferase type I (Homo sapiens); assay: Inhibition of GGtase-1 in human RPMI8226 cells assessed as disruption of Rap1a geranylgeranylation at 0.5 uM after 48 hrs by immunoblot analysis; format: cell-based

Structure (SMILES)	IC50 [1]	IC50 [2]	IC50 [3]	LED [4]	LED [5]	IC50 [6]	LED [7]	IC50 [8]	LED [9]	further results
O=P(O)(O)C(Cn1cnc2cc(F)c(F)cc21)P(=O)(O)O	0.15 µM	87 µM	738 µM	0.5 mM	0.5 mM	122 µM	0.5 mM	340 µM	0.5 mM	Ratio IC50 (Homo sapiens): 580
O=P(O)(O)C(Cn1cnc2ccccc21)P(=O)(O)O	0.024 µM	20.5 µM	> 1000 µM	–	–	> 1000 µM	–	830 µM	0.025 mM	inhibition [10]: Active; inhibition [11]: Active; inhibition [12]: Active; inhibition [13]: Active; inhibition [14]: Active
O=C(O)C(Cn1cnc2ccccc21)P(=O)(O)O (stereo not drawn)	> 100 µM	> 100 µM	198 µM	1 mM	1 mM	> 1000 µM	1 mM	125 µM	1 mM	inhibition [15]: inactive; FC [16]: 0.4; inhibition [17]: Active; fold change (FC) [18]: 0.3; inhibition [19]: inactive; fold change (FC) [20]: 0.6
CC[C@H](C)C(=O)O[C@H]1C[C@@H](C)C=C2C=C[C@H](C)[C@H](CC[C@@H]3C[C@@H](O)CC(=O)O3)[C@H]21	–	–	–	–	–	–	–	–	–	inhibition [21]: Active; inhibition [22]: Active
